Where two headings read alike, the source gives them in different places.
How the values were obtained:
[1] = Free calcium concentration in bath medium by calcium ion selective electrode; assay type: physicochemical; details: agonist concentrations above 100 µM; Mg^2+-free buffer, Ca^2+ fixed at 950 µM
Summary of the method: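 Free Ca2+ read with a Ca2+-selective electrode. Mg2+-free buffer: 147 mM NaCl, 3 mM KCl, 10 mM glucose, 10 mM HEPES, pH 7.35, with 0.95 mM Ca2+. ATP or BzATP at 0, 1, 3.2, 10, 32, 100 and 320 µM, diluted from 10 mM aqueous stocks. Millivolt readings converted using a semilogarithmic standard curve. Means of three experiments.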

[2] = biological target: T1, rat P2X7R (Rattus norvegicus, UniProt Q64663); assay type: cell-based
T1 sequence (Q64663 1-595): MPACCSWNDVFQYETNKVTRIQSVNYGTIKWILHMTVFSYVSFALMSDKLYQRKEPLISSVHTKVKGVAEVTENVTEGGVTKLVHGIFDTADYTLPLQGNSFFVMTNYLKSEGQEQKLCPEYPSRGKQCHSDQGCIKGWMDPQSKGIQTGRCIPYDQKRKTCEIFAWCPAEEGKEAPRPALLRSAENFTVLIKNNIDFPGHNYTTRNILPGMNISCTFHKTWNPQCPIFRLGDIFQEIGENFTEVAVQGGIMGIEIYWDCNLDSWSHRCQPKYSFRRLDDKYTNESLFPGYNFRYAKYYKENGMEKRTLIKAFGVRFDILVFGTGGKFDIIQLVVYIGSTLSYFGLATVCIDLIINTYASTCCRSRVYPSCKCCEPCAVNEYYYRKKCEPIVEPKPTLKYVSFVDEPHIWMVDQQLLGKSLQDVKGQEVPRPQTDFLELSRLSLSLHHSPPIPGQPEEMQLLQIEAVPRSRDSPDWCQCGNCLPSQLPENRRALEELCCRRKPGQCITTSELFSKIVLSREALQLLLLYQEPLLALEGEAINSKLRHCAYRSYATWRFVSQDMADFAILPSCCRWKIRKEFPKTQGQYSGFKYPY

[3] = test system: rP2X7R-H130A mutant; assay type: cell-based, rat; details: 100 µM BzATP; 10 mM Ca^2+ vs Ca^2+-deficient medium
Summary of the method: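 Rat P2X7R-H130A mutant transfected into HEK293 cells (2 µg DNA, Lipofectamine 2000, serum-free Opti-MEM 4.5 h, then 24–48 h), replated 2–10 h, EGFP-positive cells chosen. Whole-cell patch clamp at room temperature, −60 mV hold. Pipette: 145 mM NaCl, 10 mM EGTA, 10 mM HEPES, pH 7.35. Bath: Krebs-Ringer-like, 1 mM MgCl2, pH 7.35. 100 µM BzATP given in Ca2+-deficient or 10 mM Ca2+ medium. Four experiments, mean ± SEM.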

Compound: 2’(3′)-O-4-benzoylbenzoyl)ATP [BzATP]
- free Ca^2+ concentration in presence of BzATP relative to ATP (higher) [1]: 2–3%

Compound: Clc1cccc(-c2nnnn2Cc2cccnc2)c1Cl [A438079]
- time for effect on receptor deactivation ([2]; 100 µM A438079 applied during washout of 100 µM BzATP, Ca^2+-containing and Ca^2+-deficient medium): ~0.8 s
- potency relative to ATP ([2]; higher potency than ATP at rat receptor): ~3,000 fold
- potency relative to BzATP ([2]; higher potency than BzATP at rat receptor): 200 fold
- current generated when applied alone ([2]; no agonist, unpublished data): did not generate any current
- IC50 ([2]; read-out: IC50, inhibition of current, cells stimulated with 32 µM BzATP): ~300 nM
- IC50 ([2]; read-out: IC50, reduction of peak amplitude of current, applied together with 3.2 mM ATP, estimated): ~1000 nM

Compound: [Ca+2] [Ca^2+, calcium]
- rightward shift in agonist (ATP, BzATP) dose-response ([2]; naive receptors, 2-mM Ca^2+-containing vs Ca^2+-deficient medium, 1 mM Mg^2+): ~0.5 log units
- decrease in the peak amplitude of current [3]: 15 fold

Reference: PMC3182445 (The Journal of General Physiology, 2011)
